We go through 15 compounds from ChEMBL document CHEMBL1155269, “Synthesis and antibacterial activity of some new heterocycles incorporating phthalazine” (2009).

In one experiment the test system is Bacillus thuringiensis. The experiment is described as follows: Antibacterial activity against Bacillus thuringiensis at 2 mg/ml after 24 hrs by agar diffusion assay. Particulars: read-out: DIZ. Type of experiment: functional. In a few lines:
(§1)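 Agar diffusion; compounds applied as 2 mg ml−1 solutions in DMSO to agar media seeded with the test bacterium (cultures maintained on nutrient agar). DMSO-only control included for each organism; ampicillin and chloramphenicol references at 2 mg ml−1. Plates incubated 24 h at 30 °C, then inhibition zone diameter (mm) measured.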

A further experiment concerns Escherichia coli. Description: Antibacterial activity against Escherichia coli at 2 mg/ml after 24 hrs by agar diffusion assay. In kind it is functional. Conditions: read-out: DIZ. In short, it runs like this:
as §1

Molecules are shown by their SMILES.

`N#CC(C(=O)N1NC(=O)C2C3c4ccccc4C(c4ccccc43)C2C1=O)=C1SCCS1` (centres undefined): the zone of inhibition at 2000 µg/mL in the experiment with Bacillus thuringiensis was determined as 13 mm. As for `N=c1oc2ccccc2cc1C(=O)N1NC(=O)C2C3c4ccccc4C(c4ccccc43)C2C1=O` (centres undefined), the zone of inhibition at 2000 µg/mL in the experiment with Escherichia coli amounted to 12 mm; with Bacillus thuringiensis, 20 mm. In the same order, the values of `CC1=Nc2c(s/c(=N\N)n2-c2ccccc2)C(=O)N2C(=O)C3C4c5ccccc5C(c5ccccc54)C3C(=O)N12` (centres undefined) are 13 mm and 19 mm. In the same order, the values of `O=C1C2C3c4ccccc4C(c4ccccc43)C2C(=O)N2C(=O)c3sc(=S)n(-c4ccccc4)c3N=CN12` (centres undefined) are 12 mm and 13 mm. The matching figures for `N#CC(Br)C(=O)N1NC(=O)C2C3c4ccccc4C(c4ccccc43)C2C1=O` (centres undefined): 20 mm and 16 mm. As for `CC1=Nc2c(sc(=S)n2-c2ccccc2)C(=O)N2C(=O)C3C4c5ccccc5C(c5ccccc54)C3C(=O)N12` (centres undefined), the figures for the zone of inhibition at 2000 µg/mL in the experiment on Escherichia coli and in the experiment on Bacillus thuringiensis were 11 mm and 16 mm, respectively.

On to `N#CC(Br)(Br)C(=O)N1NC(=O)C2C3c4ccccc4C(c4ccccc43)C2C1=O` (centres undefined), for which the zone of inhibition at 2000 µg/mL in the experiment on Escherichia coli worked out at 29 mm; in the experiment on Bacillus thuringiensis, 27 mm.

Turning to `N#CC(C(=O)N1NC(=O)C2C3c4ccccc4C(c4ccccc43)C2C1=O)=C1SCCCS1` (centres undefined), the zone of inhibition at 2000 µg/mL in the experiment with Escherichia coli turned out to be 16 mm; in the experiment on Bacillus thuringiensis it was 15 mm. The matching figures for `CSC(=S)C(C#N)C(=O)N1NC(=O)C2C3c4ccccc4C(c4ccccc43)C2C1=O` (centres undefined): 22 mm and 22 mm. The matching figures for `O=C1NN(C(=O)c2cc3ccccc3oc2=O)C(=O)C2C3c4ccccc4C(c4ccccc43)C12` (centres undefined): 15 mm and 16 mm. The matching figures for `CS/C(Nc1ccccc1)=C(/C#N)C(=O)N1NC(=O)C2C3c4ccccc4C(c4ccccc43)C2C1=O` (centres undefined): 30 mm and 26 mm. Take `Nc1c(C(=O)N2NC(=O)C3C4c5ccccc5C(c5ccccc54)C3C2=O)sc(=S)n1-c1ccccc1` (centres undefined): the zone of inhibition at 2000 µg/mL with Escherichia coli came to 11 mm; in the experiment with Bacillus thuringiensis, 16 mm. For the compound `Cc1cc(C)c2c(N/N=C(\C#N)C(=O)N3NC(=O)C4C5c6ccccc6C(c6ccccc65)C4C3=O)n[nH]c2n1` (centres undefined), the zone of inhibition at 2000 µg/mL in the experiment on Escherichia coli came out at 30 mm; in the experiment on Bacillus thuringiensis, 20 mm.

Consider `CC1(C)S[C@@H]2[C@H](NC(=O)[C@H](N)c3ccccc3)C(=O)N2[C@H]1C(=O)O` [AMPICILLIN], for which the zone of inhibition at 2000 µg/mL in the experiment on Escherichia coli was determined as 18 mm; in the experiment with Bacillus thuringiensis it was 19 mm. In the same order, the values of `O=C(N[C@H](CO)[C@H](O)c1ccc([N+](=O)[O-])cc1)C(Cl)Cl` [CHLORAMPHENICOL] are 23 mm and 20 mm.
